BindingDB's records for doi:10.1021/acs.jmedchem.5b01762 (University of Illinois At Chicago, 2016)

How the values were obtained:
[1] = molecular target: T1, DNA repair protein RAD51 homolog 1 (Homo sapiens, UniProt Q06609); assay: Inhibition of human N-terminal 6-histidine/Avi-tagged recombinant RAD51 expressed in Escherichia coli BL21(DE3) assessed as D-loop formation using 5'-32P-labeled 90-mer ssDNA as substrate preincubated for 10 mins followed by substrate addition with subsequent incubation with substrate for 5 mins measured after 20 mins in presence of supercoiled pRS306 dsDNA by agarose gel electrophoresis
T1 sequence (Q06609 whole entry): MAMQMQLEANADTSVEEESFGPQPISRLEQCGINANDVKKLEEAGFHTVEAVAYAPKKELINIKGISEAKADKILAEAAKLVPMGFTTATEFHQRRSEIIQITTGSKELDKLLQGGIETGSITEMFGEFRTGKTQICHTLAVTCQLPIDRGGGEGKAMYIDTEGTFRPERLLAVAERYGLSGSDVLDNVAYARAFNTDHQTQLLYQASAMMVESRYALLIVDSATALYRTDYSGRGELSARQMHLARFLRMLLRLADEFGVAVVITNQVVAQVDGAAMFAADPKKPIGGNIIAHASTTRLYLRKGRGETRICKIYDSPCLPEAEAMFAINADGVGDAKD

[2] = molecular target: T1, DNA repair protein RAD51 homolog 1; assay: Inhibition of Escherichia coli BL21(DE3) expressing human N-terminal 6-histidine/Avi-tagged RAD51 binding to 5'-Alexa488-oligo-dT45 ssDNA preincubated for 40 mins followed by substrate addition measured after 40 mins by fluorescence polarization based microplate method
How it was run: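 Human RAD51 preincubated with compound in DMSO at 37 °C for 40 min, then 5'-Alexa488-oligo-dT45 added and incubated another 40 min at 37 °C. Buffer: 20 mM HEPES pH 7.5, 2 mM ATP, 10 mM MgCl2, 0.1 mM TCEP. IC50 from least-squares dose–response fits with standard error.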

With COc1ccc2c(c1)NC(c1ccc(N(C)C)cc1)c1cccn1-2 (configuration not stated) the IC50 [1] was > 100 µM and the IC50 [2] was > 100 µM.
